FLuc inhib CS: firefly luciferase enzyme inhibitors, primary screen, artefact control for luciferase-based inhibitor screens, biochemical, luminescence, ATPLite; 1.5% of 200,000 active; 10 min; inhibition, % at 10 µM; Luciferin 4-monooxygenase (Photinus pyralis), P08659;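 active means inhibition above about 50% when tested at 10 µM, limit read from the data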
Target sequence (P08659 whole entry, looked up): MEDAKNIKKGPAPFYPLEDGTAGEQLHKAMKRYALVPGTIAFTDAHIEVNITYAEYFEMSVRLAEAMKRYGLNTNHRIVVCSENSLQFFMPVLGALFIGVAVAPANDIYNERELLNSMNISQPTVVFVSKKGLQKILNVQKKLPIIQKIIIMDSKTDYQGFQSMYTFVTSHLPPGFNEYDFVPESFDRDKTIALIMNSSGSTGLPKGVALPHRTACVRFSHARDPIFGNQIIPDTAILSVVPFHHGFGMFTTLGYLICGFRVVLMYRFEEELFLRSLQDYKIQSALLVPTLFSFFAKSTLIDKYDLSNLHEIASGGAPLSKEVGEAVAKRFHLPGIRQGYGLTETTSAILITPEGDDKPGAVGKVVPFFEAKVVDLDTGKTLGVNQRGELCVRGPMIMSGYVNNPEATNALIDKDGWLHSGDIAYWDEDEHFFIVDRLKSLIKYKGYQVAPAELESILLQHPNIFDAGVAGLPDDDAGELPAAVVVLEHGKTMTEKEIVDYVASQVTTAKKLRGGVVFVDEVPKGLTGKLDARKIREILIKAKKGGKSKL
Rad51 HR inh: human RAD51 strand exchange inhibitors, primary screen, biochemical, fluorescence; DNA repair protein RAD51 homolog 1 (Homo sapiens), Q06609; hRad51 DNA strand exchange, fluorescence dequenching; inhibition, % at 10 µM; 0.085% of 200,000 active;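 active means inhibition above 40% at the single screening dose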;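 further: 0% = DMSO control wells and 100% = blanks with heterologous ssDNA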
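material = hRad51 filaments on single-stranded DNA | reagent = Donor/quencher-labelled 47-bp dsDNA substrate | compound = 10 µM final, single point | schedule = strand-exchange reaction 15 min at room temperature | measured by = fluorescein emission 520 nm, excitation 485 nm | read-out basis = % inhibition versus plate control and blank means | benchmarks = plate controls and plate blanks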
FLuc act counter: FLuc activators, initial screening, artefact control for FLuc-dependent activation tests, biochemical, ATPlite luminescence; 200,000 tested, under 10 active; Luciferin 4-monooxygenase (Photinus pyralis), P08659; ATPlite luciferase biochemical, 10 min; 0 = ATP-free wells, 1 = DMSO control; activation factor at 10 µM;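 active means luciferase activation factor, scaled between plate controls, of at least 2 with compound at 10 µM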
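System: cell-free luciferase reagent; medium: PBS as buffer for the ATP substrate; doses: test compounds dosed from 2 mM stocks in 100% DMSO; incubation: 10 min, room temperature; measured by: luminescence from luciferase reaction; read-out: luciferase activation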
STAT1 activator: STAT1 signaling activators, primary screen, cell-based, HTS, luciferase reporter. NIH 3T3 STAT1-luciferase reporter, IFN-gamma, luminescence; 100% = IFN-gamma alone, no compound. activation (% of control), % at 5.5 µM. 2.6% of 200,000 active;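 active means activation above the screen-wide mean activation plus 3 SD, cut at about 130% in these data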;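 further: raw ratio to IFN-gamma control signal so 100% means no change and 0% no light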
NF-kB expr up: activators of NF-kB expression in neurons, primary screen, cell-based, HTS; human neuronal cells, NF-kB reporter expression; active compounds read high; 1.6% of 190,000 active; fold change at 12.5 µM; in the data active means fold change above about 3.3
APP 5'UTR act: activators of APP 5'UTR luciferase reporter, primary screen, SH-SY5Y cells. SH-SY5Y APP 5'UTR luciferase reporter, luminescence; zero percent = DMSO vehicle wells. activation, % at 2 µM. 1% of 190,000 active;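 active means activation above a set limit, based on mean plus 3 SD of controls, cut at about 140% in these data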
An asterisk follows results filed as active; i = inactive; nt = no result shown. An excerpt weighted towards active compounds, which were near 3.9% of everything screened.

SMILES	FLuc inhib CS	Rad51 HR inh	FLuc act counter	STAT1 activator	NF-kB expr up	APP 5'UTR act
O=C(NC(=S)N1CCc2ccccc21)c1ccccc1	51.9*	-3.4	0.5	88.3	0.88	16.5
O=C(Nc1ccc(CN2CCOCC2)cc1)c1cccc(F)c1	28.5	5.0	0.7	132.9*	2.14	76.2
Cc1ccc(Nc2nc(CSc3nnnn3-c3ccccc3)cs2)cc1	-4.6	-6.6	1	100.3	0.77	1.1
CN(C)c1ccc(/C=C/C(=O)c2c(O)c3ccccc3oc2=O)cc1	nt	i	nt	nt	nt	nt
CC(C)(C)C(=O)NC(=S)Nc1cccc(C(=O)O)c1	2.2	nt	1	130.9*	nt	85.9
O=C(Nc1ccccc1C(=O)N/N=C/c1ccco1)c1ccc(Cl)cc1	85.3*	nt	0.1	96.1	0.92	-14.0
O=c1c2c(nc3n1CCCCC3)sc1c(O)c(Br)ccc12	80.6*	-3.1	0.2	88.5	1.51	83.4
Cc1cc(C)c(C#N)c(SCc2ccc(F)cc2)n1	-4.0	9.8	1	97.7	1.02	10.7
COc1ccc(O)c(C(=O)CC(=O)c2ccccc2)c1	19.6	11.6	0.8	131.5*	3.43*	133.5
COc1ccc(-c2cn3c(C)c(C(=O)NCCN4CCOCC4)sc3n2)cc1	-0.3	nt	1	101.2	1.01	9.0
Cc1oc2cc3c(C(=O)N4CCN(c5ccccc5)CC4)c(C)oc3cc2c1C(=O)N1CCN(c2ccccc2)CC1	nt	nt	nt	96.2	nt	7.2
CC(=O)c1oc2ccccc2c1N	-6.7	1.6	1.1	100.4	1.53	0.5
Oc1ccc(/C=N/NC(=S)Nc2cccnc2)cc1	nt	1.4	nt	nt	nt	nt
Cc1cccc(/C(N)=N/OC(=O)c2ccco2)c1	55.6*	2.0	0.4	109.7	6.42*	162.7*
Cc1cc(C(=O)Nc2sc3c(c2C#N)CCCC3)no1	83.7*	-1.3	0.2	118.9	3.14	92.1
O=C(Nc1ccc(-c2nc3ccc(NC(=O)c4cccs4)cc3[nH]2)cc1)c1cccs1	-6.8	-6.8	1.1	89.1	0.31	-15.4
COc1ccc(CCC(=O)Nc2sccc2C#N)cc1	-2.8	-10.8	1	130.1*	2.35	130.1
c1csc(CSc2nnc3sc4ccccc4n23)c1	8.0	11.7	0.9	132.5*	2.74	43.3
O=C(N/N=C\c1ccc(OC(=O)c2ccco2)cc1)c1ccc(Cl)cc1	-5.6	5.2	1.1	106.9	1.38	6.2
O=C(N/N=C/c1ccc2c(c1)OCO2)c1ccccn1	87.8*	-7.7	0.1	100.5	2.19	56.2
O=C(Nc1nccs1)c1cnccn1	-5.4	-8.2	1.1	96.2	1.28	11.3
Nc1ccc(C(=O)Nc2cccc(N)c2)cc1	nt	0.1	nt	nt	nt	nt
Nc1nccc(/C=C/c2c(F)cccc2Cl)n1	14.4	-5.1	0.9	122.5	1.64	26.6
CCc1nnc(NC(=O)C2Cc3ccccc3CN2S(=O)(=O)CC)s1 (stereo not drawn)	-7.1	-6.0	1.1	100.5	1.29	4.3
Cc1cc(C)cc(C(=O)Nc2ccc(N3CCCC3)cc2)c1	37.7	-3.7	0.6	150.6*	2.6	146.4*
SMILES	FLuc inhib CS	Rad51 HR inh	FLuc act counter	STAT1 activator	NF-kB expr up	APP 5'UTR act
Cc1c(C(=O)Nc2cnccn2)oc2ccccc12	8.4	3.4	0.9	121.3	4.67*	27.9
O=C1CC(c2ccc3c(c2)OCO3)Sc2nc3ccccc3n21 (stereo not drawn)	68.6*	5.4	0.3	120.0	0.63	130.3
N=c1c2c3c(sc2ncn1Nc1ccccc1)CCC3	nt	-3.5	nt	nt	nt	nt
CC1(C)CC2CC(C)(CN2Cc2c(O)ccc3ccccc23)C1 (stereo not drawn)	0.6	14.1	1	90.8	1.31	-3.8
COc1ccc(OC(=O)c2cnn(-c3ccccc3)c2C)cc1	13.0	-2.3	0.9	150.5*	5.93*	105.6
Fc1cccc(CSc2nc3ccncc3[nH]2)c1	78.5*	1.5	0.2	105.2	2.04	-19.0

Compound activity (PubChem BioAssay)
